In ChEMBL document CHEMBL1275331, “Discovery of a novel 5-HT(3) antagonist/5-HT(1A) agonist 3-amino-5,6,7,8-tetrahydro-2-{4-[4-(quinolin-2-yl)piperazin-1-yl]butyl}quinazolin-4(3H)-one (TZB-30878) as an orally bioavailable agent for irritable bowel syndrome” (J Med Chem, 2010) one finds IC50 and inhibition data, which are given here for 43 molecules.

Experiment [1] deals with T1, 5-hydroxytryptamine receptor 3A (Homo sapiens, UniProt P46098).
T1 sequence (P46098 whole entry): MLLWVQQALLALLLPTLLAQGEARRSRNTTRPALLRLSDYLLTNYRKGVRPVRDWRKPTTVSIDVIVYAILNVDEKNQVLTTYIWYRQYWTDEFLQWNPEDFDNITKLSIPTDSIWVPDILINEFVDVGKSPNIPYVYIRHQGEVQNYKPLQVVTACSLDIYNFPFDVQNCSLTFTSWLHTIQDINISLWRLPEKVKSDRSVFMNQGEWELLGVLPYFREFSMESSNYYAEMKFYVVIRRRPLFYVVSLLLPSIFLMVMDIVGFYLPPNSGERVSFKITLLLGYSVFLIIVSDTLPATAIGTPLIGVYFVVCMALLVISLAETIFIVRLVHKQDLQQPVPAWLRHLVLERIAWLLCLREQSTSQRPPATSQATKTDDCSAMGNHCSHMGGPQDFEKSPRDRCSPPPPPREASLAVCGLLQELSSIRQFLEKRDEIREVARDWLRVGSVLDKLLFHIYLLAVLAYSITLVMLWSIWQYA
In words: Displacement of [3H]BRL-43694 from human 5HT3 receptor expressed in HEK293 cells by liquid scintillation counting. The experiment is classed as cell-based. A digest of the protocol:
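HEK-293 membranes expressing human 5-HT3 were incubated with 0.5 nmol/L [3H]BRL-43694 (final) for 60 min at 25 °C. Buffer: 50 mM Tris-HCl, 5 mM MgCl2, 1 mM EDTA, pH 7.5. Compound came from 270 μmol/L DMSO stock, diluted in buffer. Filtration was through GF/B presoaked in 0.5% polyethyleneimine, with two cold Tris washes. Run in duplicate or triplicate; percent inhibition calculated.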

Experiment [2] has as its target T2, 5-hydroxytryptamine receptor 1A (Homo sapiens, UniProt P08908).
T2 sequence (P08908 whole entry): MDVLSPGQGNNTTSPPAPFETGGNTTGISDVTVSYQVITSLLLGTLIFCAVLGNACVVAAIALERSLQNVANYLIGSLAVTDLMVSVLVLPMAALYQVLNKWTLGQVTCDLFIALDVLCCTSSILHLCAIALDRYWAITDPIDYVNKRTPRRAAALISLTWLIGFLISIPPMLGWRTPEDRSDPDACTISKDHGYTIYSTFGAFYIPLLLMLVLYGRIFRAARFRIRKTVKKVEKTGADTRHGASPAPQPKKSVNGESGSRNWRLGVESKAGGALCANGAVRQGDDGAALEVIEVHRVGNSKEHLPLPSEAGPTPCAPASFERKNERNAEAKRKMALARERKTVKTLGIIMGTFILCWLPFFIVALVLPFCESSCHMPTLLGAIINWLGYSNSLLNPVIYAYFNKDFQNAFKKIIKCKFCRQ
In words: Displacement of [3H]8-OH-DPAT from human 5HT1A receptor expressed in CHO cells by liquid scintillation counting. The experiment is classed as cell-based. The procedure, abridged:
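CHO-cell membranes with human 5-HT1A were incubated with 0.25 nmol/L [3H]8-OH-DPAT (final) for 60 min at 27 °C. Buffer: 50 mM Tris-HCl, 10 mM MgSO4, 0.5 mM EDTA, 0.1% ascorbic acid, pH 7.4. Compound came from 270 μmol/L DMSO stock, diluted in buffer. Filtration was through GF/C presoaked in 0.3% polyethyleneimine, with two cold Tris washes. Run in duplicate or triplicate; percent inhibition of binding calculated.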

Experiment [3] addresses T3, 5-hydroxytryptamine receptor 3A (Cavia porcellus) (UniProt O70212).
T3 sequence (whole entry): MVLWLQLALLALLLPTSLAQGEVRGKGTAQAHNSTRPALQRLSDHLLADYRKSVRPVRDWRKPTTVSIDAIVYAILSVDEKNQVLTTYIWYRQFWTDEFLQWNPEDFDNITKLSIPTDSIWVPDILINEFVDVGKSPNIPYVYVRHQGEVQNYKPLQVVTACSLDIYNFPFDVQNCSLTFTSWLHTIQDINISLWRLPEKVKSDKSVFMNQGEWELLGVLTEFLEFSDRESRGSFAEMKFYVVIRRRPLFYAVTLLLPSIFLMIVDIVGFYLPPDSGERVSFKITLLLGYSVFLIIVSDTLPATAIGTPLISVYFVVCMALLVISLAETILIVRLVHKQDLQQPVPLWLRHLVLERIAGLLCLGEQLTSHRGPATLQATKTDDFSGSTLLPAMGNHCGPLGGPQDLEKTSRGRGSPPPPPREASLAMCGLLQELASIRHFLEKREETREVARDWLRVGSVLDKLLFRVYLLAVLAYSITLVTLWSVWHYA
In words: Inhibition of 5HT3 receptor-mediated contraction of guinea pig ileum at 1 umol/L after 20 mins relative to control. It is filed as tissue-based. The procedure, abridged: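 Ileum strips in Tyrode solution at 37 °C, gassed 5% CO2/95% O2, isotonic contractions under 1 g load. After at least 3 stable contractions to 10 μM 2-methyl-5-HT, tissue exposed to compound or DMSO vehicle for 20 min, then 10 μM 2-methyl-5-HT re-added; contraction expressed as % inhibition of control.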

The structures appear in SMILES notation. pIC50: −log10 of the molar value. Some results are limits rather than exact numbers.

Regarding `Nn1c(CCCCN2CCN(c3ccc4ccccc4n3)CC2)nc2c(c1=O)CC(O)CC2` (configuration not stated), the negative logarithm of the IC50 (pIC50) in experiment [1] was 7.33; in experiment [2], more than 8.00.
The matching figures for `Nn1c(SCCCN2CCN(c3ccc4ccccc4n3)CC2)nc2cccnc2c1=O`: 7.21 and more than 9.00.
`Cc1cccc2nc(CCCCN3CCN(c4ccc5ccccc5n4)CC3)n(N)c(=O)c12`: the pIC50 was less than 7.00 in experiment [1] and 7.87 in experiment [2].
Turning to `Cc1ccc2nc(CCCCN3CCN(c4ccc5ccccc5n4)CC3)n(N)c(=O)c2c1`, the pIC50 was 7.34 in experiment [1] and more than 8.00 in experiment [2].
The corresponding values for `Nn1c(SCCCN2CCN(c3ccc4ccccc4n3)CC2)nc2ccccc2c1=O` are 7.16 and 7.61.
The corresponding values for `Cc1sc2nc(SCCCN3CCN(c4nc5ccccc5c5ccccc45)CC3)n(N)c(=O)c2c1C` are less than 7.00 and 7.26.
The matching figures for `Nn1c(SCCCN2CCN(c3ccc4ccccc4n3)CC2)nc2sc3c(c2c1=O)CCCC3`: 7.38 and more than 8.00.
For the molecule `Nn1c(CCCCN2CCN(c3ccc4ccccc4n3)CC2)nc2ccc(Cl)cc2c1=O`, the pIC50 was less than 7.00 in experiment [1] and more than 8.00 in experiment [2].
Consider `O=c1[nH]c(SCCCN2CCN(c3ccc4ccccc4n3)CC2)nc2sc3c(c12)CCCC3`, for which the negative logarithm of the IC50 (pIC50) is 7.35 in experiment [1] and less than 7.00 in experiment [2].
The matching figures for `Nn1c(CCCCN2CCN(c3ccc4ccccc4n3)CC2)nc2cccc(F)c2c1=O`: 7.30 and more than 8.00.
For `Nn1c(CCCCN2CCN(c3ccc4ccccc4n3)CC2)nc2ccc(F)cc2c1=O`, the negative-log IC50 (pIC50) in experiment [1] was 7.00; in experiment [2], more than 8.00.
Take `Nn1c(CCCCN2CCN(c3ccc4ccc(O)cc4n3)CC2)nc2c(c1=O)CCCC2`: the negative logarithm of the IC50 (pIC50) was 7.26 in experiment [1] and 7.33 in experiment [2].
The corresponding values for `Nn1c(SCCCN2CCN(c3ccc4ccccc4n3)CC2)nc2ncccc2c1=O` are 7.19 and more than 9.00.
The corresponding values for `Nn1c(CCN2CCN(c3ccc4ccccc4n3)CC2)nc2c(c1=O)CCCC2` are less than 7.00 and less than 7.00.
For `Cc1sc2nc(SCCCN3CCN(c4nc5ccccc5nc4-c4ccccc4)CC3)n(N)c(=O)c2c1C`, the pIC50 in experiment [1] and in experiment [2] was less than 7.00 throughout.
For `CC1CCc2c(nc(CCCCN3CCN(c4ccc5ccccc5n4)CC3)n(N)c2=O)C1` (configuration not stated), the results for the negative-log IC50 (pIC50) in experiment [1] and in experiment [2] were 7.01 and more than 8.00, respectively.
The matching figures for `Cc1c(N2CCN(CCCCc3nc4c(c(=O)n3N)CCCC4)CC2)nc2ccccc2c1C`: less than 7.00 and 7.19.
`Nn1c(CCCCN2CCN(c3ccc4ccccc4n3)CC2)nc2c(Cl)cccc2c1=O`: the results for the pIC50 in experiment [1] and in experiment [2] were 7.08 and more than 8.00, respectively.
In the case of `Nn1c(CN2CCN(c3ccc4ccccc4n3)CC2)nc2c(c1=O)CCCC2`, the pIC50 in experiment [1] was 7.06; in experiment [2], less than 7.00.
The matching figures for `CC1CCc2nc(CCCCN3CCN(c4ccc5ccccc5n4)CC3)n(N)c(=O)c2C1` (configuration not stated): 7.32 and more than 8.00.
The matching figures for `Cc1sc2nc(CCCCN3CCN(c4ccc5ccccc5n4)CC3)n(N)c(=O)c2c1C`: 7.57 and more than 8.00.
The corresponding values for `Nn1c(CCCN2CCN(c3ccc4ccccc4n3)CC2)nc2c(c1=O)CCCC2` are less than 7.00 and 7.04.
Consider `Nn1c(CCCCN2CCN(c3nc4ccccc4c4c3CCCC4)CC2)nc2c(c1=O)CCCC2`, for which the pIC50 in experiment [1] and in experiment [2] was less than 7.00 throughout.
With `Nn1c(SCCCN2CCN(c3ccc4ccccc4n3)CC2)nc2cc([N+](=O)[O-])ccc2c1=O`, the pIC50 in experiment [1] was less than 7.00; in experiment [2], 8.89.
On to `Nn1c(CCCCN2CCN(c3ccc4cc(O)ccc4n3)CC2)nc2c(c1=O)CCCC2`, for which the pIC50 in experiment [1] is less than 7.00; in experiment [2] it was 7.23.
The matching figures for `Cc1sc2nc(SCCCN3CCN(c4nc5ccccc5s4)CC3)n(N)c(=O)c2c1C`: 7.06 and 7.18.
The corresponding values for `Nn1c(CCCCN2CCN(c3nc4ccccc4cc3O)CC2)nc2c(c1=O)CCCC2` are 7.28 and 7.02.
The corresponding values for `Nn1c(CCCCN2CCN(c3ccc4ccccc4n3)CC2)nc2cc(F)ccc2c1=O` are less than 7.00 and more than 8.00.
Regarding `Nn1c(CCCCN2CCN(c3ccc4ccccc4n3)CC2)nc2c(c1=O)CCCCC2`, the pIC50 in experiment [1] was 7.07; in experiment [2], more than 8.00.
With `Nn1c(SCCCN2CCN(c3ccc4ccccc4n3)CC2)nc2sc3c(c2c1=O)CCNC3`, the negative logarithm of the IC50 (pIC50) was 7.00 in experiment [1] and 8.28 in experiment [2].
`Nn1c(CCCCCN2CCN(c3ccc4ccccc4n3)CC2)nc2c(c1=O)CCCC2`: the figures for the negative-log IC50 (pIC50) in experiment [1] and in experiment [2] were less than 7.00 and 8.12, respectively.
The corresponding values for `Cc1sc2nc(SCCCN3CCN(c4cc(C)c5ccccc5n4)CC3)n(N)c(=O)c2c1C` are 7.30 and 8.37.
The corresponding values for `Nn1c(CCCCN2CCN(c3ccc4ccccc4n3)CC2)nc2c(c1=O)CCC2` are 7.21 and more than 9.00.
On to `Cc1sc2nc(SCCCN3CCN(c4ccc5ccccc5n4)CC3)n(N)c(=O)c2c1C`, for which the pIC50 is 7.32 in experiment [1] and 7.44 in experiment [2]. In experiment [3], this molecule had an inhibition of 41.9%.
As for `O=c1[nH]c(CCCCN2CCN(c3ccc4ccccc4n3)CC2)nc2c1CCCC2`, the pIC50 is 7.61 in experiment [1] and 8.21 in experiment [2].
For `Cc1cc2ccccc2nc1N1CCN(CCCCc2nc3c(c(=O)n2N)CCCC3)CC1`, the negative-log IC50 (pIC50) in experiment [1] was less than 7.00; in experiment [2], 7.02.
Take `Nn1c(CCCCN2CCN(c3ccc4ccccc4n3)CC2)nc2cc(Cl)ccc2c1=O`: the results for the pIC50 in experiment [1] and in experiment [2] were less than 7.00 and 7.74, respectively.
Regarding `Nn1c(CCCCN2CCN(c3nc4ccccc4c4c3CCC4)CC2)nc2c(c1=O)CCCC2`, the pIC50 is less than 7.00 in experiment [1] and 7.21 in experiment [2].
Turning to `Cc1sc2nc(SCCCN3CCN(c4ccc5ccccc5n4)CC3)[nH]c(=O)c2c1C`, the negative-log IC50 (pIC50) in experiment [1] and in experiment [2] was less than 7.00 each time.
Turning to `Cc1sc2nc(SCCCN3CCN(c4ccc5c(n4)CCCC5)CC3)n(N)c(=O)c2c1C`, the figures for the pIC50 in experiment [1] and in experiment [2] were less than 7.00 and 8.21, respectively.
Consider `Cc1cccc2c(=O)n(N)c(CCCCN3CCN(c4ccc5ccccc5n4)CC3)nc12`, for which the pIC50 in experiment [1] was 7.81; in experiment [2], more than 8.00.
The matching figures for `Nn1c(CCCCN2CCN(c3ccc4ccccc4n3)CC2)nc2cccc(Cl)c2c1=O`: less than 7.00 and more than 8.00.
The matching figures for `Cc1sc2nc(SCCCN3CCN(c4ccccn4)CC3)n(N)c(=O)c2c1C`: less than 7.00 and 8.38.
